Source: PubChem BioAssay (The Scripps Research Institute Molecular Screening Center)
Sampled rows, rich in hits. Any-hit rate of the full collection: about 3.9%.
OX1R antag-1: blocks the human orexin 1 receptor; O43613; OX1R-expressing cells, FRET antagonist read-out; inhibition, % at 6.6 µM; 1.8% of 330,000 active; AID 485270; in the data active = inhibition mostly above about 38%, no sharp cut-off; inactive = mostly below about 40%;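 note: 0% = agonist challenge alone and 100% = reference antagonist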
Target sequence (O43613 whole entry, looked up): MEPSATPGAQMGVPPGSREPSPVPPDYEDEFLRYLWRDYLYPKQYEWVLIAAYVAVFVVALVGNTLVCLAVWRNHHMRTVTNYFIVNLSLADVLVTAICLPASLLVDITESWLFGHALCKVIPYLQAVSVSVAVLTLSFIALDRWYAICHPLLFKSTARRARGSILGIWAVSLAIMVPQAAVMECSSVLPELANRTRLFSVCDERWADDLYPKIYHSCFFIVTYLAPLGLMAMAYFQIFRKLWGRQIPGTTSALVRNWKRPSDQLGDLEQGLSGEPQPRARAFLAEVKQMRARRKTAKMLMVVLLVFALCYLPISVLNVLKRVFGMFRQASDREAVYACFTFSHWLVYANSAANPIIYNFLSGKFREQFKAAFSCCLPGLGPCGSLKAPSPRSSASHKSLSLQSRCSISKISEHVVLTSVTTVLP
TAAR1 antagonist: antagonists of human TAAR1 | inhibition, % at 3 µM | 1.5% of 360,000 active | Q96RJ0 | CHO RD-HGA16 TAAR1, Fluo-8 calcium fluorescence, antagonist;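 active = inhibition above a per-plate cutoff, the mean inhibition of test compounds on that plate plus 3 SD, cut at about 49% in these data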;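 note: 0% = DMSO plus EC80 beta-PEA response and 100% = DMSO alone without agonist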
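Assay system: CHO-derived RD-HGA16 cells stably expressing human TAAR1 plus Gα16. Timing: 140 s kinetic read after compound, 140 s after agonist. Technique: kinetic Fluo-8 calcium fluorescence measurement. Measure: % inhibition of agonist calcium response.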
CHO parental Ca: counter-screen for OX1R antagonists: effect in parental CHO cells. AID 463079. parental CHO-K1, ATP-induced calcium, Fluo-8 fluorescence. 0.63% of 330,000 active. inhibition, % at 5.6 µM;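 active = inhibition above that plate's mean sample inhibition plus 3 SD, cut at about 26% in these data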;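 note: 0% = ATP-challenged DMSO wells and 100% = DMSO wells without ATP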
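Assay system: untransfected parental CHO cell line. Also added: ATP agonist challenge. Dosing: one dose, 5.6 µM nominal. Measured by: Fluo-8 fluorescence. Read-out: % inhibition. Benchmarks: ATP wells versus no-ATP DMSO wells. Repeats: no replicates.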
TAAR1 ag: agonists of human TAAR1; CHO RD-HGA16 TAAR1, Fluo-8 calcium fluorescence; vehicle wells 0%, saturating PEA agonist 100%; activation, % at 3 µM; Q96RJ0; 0.99% of 360,000 active; AID 624467;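 active = activation above the mean activation of all test compounds in the run plus 3 SD, cut at about 38% in these data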
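System: CHO RD-HGA16 cells carrying human TAAR1 plus Gα16; Incubation: 17-24 h seeding, 75 min 37 °C dye, 30 min RT; Measured by: Fluo-8 fluorescence, 5 s baseline then 140 s kinetic read; Control set: DMSO and PEA EC100; Replication: single well for each compound.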
OX1R antag-2: antagonists of human orexin 1 receptor | inhibition, % at 5 µM | 0.43% of 330,000 active | CHO/OX1R cells, Fluo-8 calcium fluorescence, orexin A;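 active = inhibition above its plate's threshold, mean inhibition of all tested compounds on the plate plus 3 SD, cut at about 37% in these data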;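 note: 0% = orexin A challenge wells and 100% = SB-334867-A antagonist wells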
Numbers without * were called inactive; · = no result given; + = active, no number.

SMILES | OX1R antag-1 | TAAR1 antagonist | CHO parental Ca | TAAR1 ag | OX1R antag-2
Cc1cc(C)c2c(N)c(C(=O)NC3CCCC3)sc2n1 | 47 | -3 | -28 | 1 | -17
COCCCNCCOc1ccc(C(C)(C)c2ccccc2)cc1 | -1 | -16 | 3 | 29 | -14
Cc1ccc(-c2sc(C(=O)NN)c(C)c2C#N)cc1 | 7 | -21 | -11 | 0 | -17
CC(C)(C)c1ccc(C(=O)N2CCC(=O)N(C(CO)Cc3ccccc3)CC2)cc1 (centres undefined) | 43 | 35 | -10 | 46* | -21
CCCCc1nnc(SCC(=O)Nc2nccs2)n1C | 6 | -16 | 8 | 3 | -14
COC(=O)[C@]12C[C@H](CC(=O)NCc3ccc(C)o3)C(=O)N(Cc3ccccc3)C1=C[C@H](C(C)C)O[C@@H]2C1CC1 | · | -20 | · | -1 | ·
CCOC1=C2[C@H](c3ccccc3)N(S(=O)(=O)c3ccc(C)cc3)[C@H](C(C)C)[C@H]2n2c(=O)n(-c3ccccc3)c(=O)n2C1 | · | -27 | · | 1 | ·
C=CC[C@@H](CC(=O)N[C@H](CO)Cc1ccccc1)C(=O)N[C@H](COC(=O)[C@@H](CC=C)CC(=O)OC(C)(C)C)Cc1c[nH]c2ccccc12 | -1 | 65* | 61* | 22 | 84*
CCN(CC(=O)Nc1ccc(NC(C)=O)cc1)C(=O)c1cc(-c2ccccc2Cl)nc2ccccc12 | · | 72* | · | 39* | ·
CSCCC(NS(=O)(=O)c1ccc(Cl)cc1)C(=O)O (centres undefined) | 1 | -7 | 11 | 6 | -10
CSCCC(NC(=O)c1ccc([N+](=O)[O-])cc1Cl)C(=O)OC(C)C(=O)NCc1ccco1 (centres undefined) | 49* | -22 | -16 | -1 | -23
Cc1[nH]c2ccccc2c1C(=O)c1c(N)[nH]c(C(=O)c2ccc(Br)cc2)c1-c1ccc(Br)cc1 | · | -19 | · | 0 | ·
CCCCNC(=O)C1(C)CCN1C(=O)c1csnn1 (centres undefined) | · | -19 | · | 2 | ·
Cc1cc(C(=O)OCC(=O)N2CCC(c3ccccc3)=N2)ccc1[N+](=O)[O-] | 8 | 12 | -10 | 2 | -10
COc1ccc(C(=O)/C=C/c2ccc(N(C)C)cc2)c(OC)c1 | 83* | 52* | 59* | 73* | 112*
Cc1ccc(NC(=O)c2ncn(CCCN3CCN(Cc4cccc5ccccc45)CC3)n2)cc1C | · | 24 | · | 21 | ·
CN(C)c1ccc(N=Nc2ccccc2C(=O)OCC(=O)N(C)C2CCCCC2)cc1 | 37 | -29 | 55* | 2 | -18
Cc1ccc(S(=O)(=O)N(C)CCN(C)S(=O)(=O)c2ccc(C)cc2)cc1 | · | -3 | · | 0 | ·
N#CCC(C(=O)c1cccnc1)c1ccccc1 (centres undefined) | · | -18 | · | 1 | ·
O=C(COC(=O)c1cc(NS(=O)(=O)c2cccs2)ccc1O)Nc1ccccc1 | 73* | 13 | -10 | 10 | -12
O=C1NC[C@H](CCCCN2CCN(CC3CCCCC3)C(=O)C2=O)N(CCc2ccccc2)C1=O | · | -5 | · | 2 | ·
CCCCN(C=O)c1c(CC)nc2c(OCc3ccc(C(F)(F)F)cc3)cccn12 | · | 5 | · | -2 | ·
COc1cc(/C=C(\C#N)c2nc3ccccc3s2)ccc1OCC(=O)Nc1ccccc1 | 12 | · | 46* | · | 43
Cc1ccc(/C=N/n2c(C3CCCCC3)n[nH]c2=S)cc1 | -3 | -12 | 43* | 8 | 14
Cc1ccc(S(=O)(=O)C=CS(=O)(=O)c2ccc(C)cc2)cc1 | · | 50* | · | 28 | ·
SMILES | OX1R antag-1 | TAAR1 antagonist | CHO parental Ca | TAAR1 ag | OX1R antag-2
CC(C)CC1C(=O)N(Cc2cn(CCC3OCCO3)nn2)CCS(=O)(=O)N1Cc1ccc(-c2cccc(N(C)C)c2)cc1 (centres undefined) | · | 52* | · | 19 | ·
COc1cc(OC)nc(Nc2nc(CN)cs2)n1 | · | 0 | · | 0 | ·
O=C(OCC(=O)N1CCCC1=O)c1cccc([N+](=O)[O-])c1 | 48* | -21 | -4 | 0 | -19
Cc1cccc(/C=N/NC(=O)c2cc(C3CC3)nc3ccccc23)n1 | 74* | 11 | 0 | 1 | -10
CCCOc1ncnc2c1[nH]c1ccc(OC)cc12 | 16 | 12 | -13 | 7 | -11
CCN(C[C@H]1N[C@@](C)(C(=O)OC)[C@H]2C(=O)N(Cc3ccccc3)C(=O)[C@@H]12)C(=O)c1ccc(C)cc1 | 6 | 23 | -17 | 6 | -19
CC1CN(C(=O)COC(=O)c2cc([N+](=O)[O-])ccc2Cl)CC(C)O1 (centres undefined) | 41* | -1 | -10 | 7 | -2
CCC1=NN(C(=O)Cc2ccc(OC)c(OC)c2)C(O)(C(F)(F)F)C1 (centres undefined) | 2 | -15 | 2 | 2 | 8
O=C1Nc2ccccc2-c2nnnn2C1N1CCCCC1 (centres undefined) | · | 8 | · | 0 | ·
CC1Cc2ccccc2N1C(=O)CSc1nc2c(c(=O)n(C)c(=O)n2C)n1Cc1ccccc1 (centres undefined) | 37 | 52* | -31 | 17 | -22
CCOC(=O)N(C)c1c(CC)nc2c(OCc3ccccc3)cccn12 | · | -14 | · | -2 | ·
CCC(=O)NC(c1ccco1)c1cc(Cl)c2ccccc2c1O (centres undefined) | 50* | 1 | -16 | 10 | 23
O=C(CSc1ccc2ccccc2c1)NC1CCCc2ccccc21 (centres undefined) | 71* | -5 | -16 | 7 | -8
CC(C)(C)S(=O)N1C[C@@H]2CC(=O)C=C2[C@H]1CCO (some centres undefined) | · | 0 | · | 2 | ·
CCN(Cc1ccccc1)C(=O)c1cc(-c2ccc(OC)c(OC)c2)nc2ccccc12 | 17 | 67* | -12 | 3 | -3
O=C(c1ccc(F)cc1)c1ccc(N2CCCCC2)cc1 | 7 | -3 | -8 | -3 | -32
COc1cc(C(=O)Nc2cccc(S(=O)(=O)NCc3ccco3)c2)cc(OC)c1OC | 8 | 39 | -27 | 9 | -15
CC(C)CCN1C(=O)c2ccccc2C1c1nnnn1C(C)C (centres undefined) | · | -12 | · | 2 | ·
CCN(CC)C(=O)COc1coc(CN2CCN(c3ccccc3F)CC2)cc1=O | 3 | -10 | -15 | 3 | -18
O=C(NCc1cccnc1)C1CC(c2ccccc2Cl)=NO1 (centres undefined) | -2 | 9 | -18 | 2 | -18
CC(=O)Nc1cc(OC(C)=O)c2nonc2c1OC(C)=O | 85* | -12 | -2 | 21 | 3
COc1ccccc1CC(=O)NCCCc1ccccc1 | -5 | 7 | -7 | -1 | -15
COc1ccc(N=C2NC(=O)S/C2=C\c2ccc(N(C)C)cc2)cc1 | 12 | 58* | 37* | 27 | 36
Cc1cccc(CCNS(=O)(=O)c2ccc3c(c2)n(C)c(=O)c(=O)n3C)c1 | 5 | -13 | -18 | 39* | -17
CCC(=O)OCCNc1cc(Sc2nc3ccccc3s2)c2nonc2c1[N+](=O)[O-] | 52* | 14 | 61* | 9 | 60*
Cc1cc(-c2ccc(N=Nc3c(S(=O)(=O)O)cc4cc(S(=O)(=O)O)cc(N)c4c3O)c(C)c2)ccc1N=Nc1c(S(=O)(=O)O)cc2cc(S(=O)(=O)O)cc(N)c2c1O | + | · | -3 | · | 5
